Screening data deposited in PubChem BioAssay by Johns Hopkins Ion Channel Center.
KCNK9 block: inhibitors of human KCNK9 two-pore domain potassium channel. AID 488922. B-score at 10 µM. HEK293 KCNK9, FluxOR thallium flux fluorescence; hits give low values. Q9NPC2. 310,000 tested, 1.2% active;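 active = ratio B-score over 3 SD below the library mean, with starting fluorescence within 5 SD of its mean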;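 note: negative B-score means less thallium flux so channel inhibition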
Kir21 inh: Kir2.1 (mouse) channel inhibition; B-score at 10 µM; P35561; HEK293-Kir2.1, FluxOR thallium flux fluorescence; hits give low values; 310,000 tested, 0.85% active;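 active = fluorescence ratio B-score at or below minus 3 SD of library scores, with starting-brightness B-score within 2 SD, cut at about -4.2 in these data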;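 note: channel flux triggered by added potassium and thallium sulfate stimulus; B-score of peak minus minimum fluorescence over baseline after thallium stimulus; more negative B-score means stronger Kir2.1 block with less thallium influx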
hERG rescue: compounds protecting human hERG from proarrhythmic drug block. CHO-hERG, FluxOR thallium flux, dofetilide IC70 present. activation (rescue from dofetilide block), less the hit threshold, % at 10 µM. 310,000 tested, 0.51% active;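 active = activation above the mean of controls blocked by dofetilide plus 5 SD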;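 note: thallium influx through hERG after potassium depolarization seen as dye fluorescence rise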
KCNQ1 act: potentiators or activators of human KCNQ1 potassium channel; P51787; CHO-K1 KCNQ1, thallium flux FluxOR fluorescence; hits give high values; B-score at 10 µM; 310,000 tested, 0.35% active;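 active = fluorescence ratio B-score, a plate-corrected score, at least three library SD, with initial intensity B-score within 5 SD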
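System: Stable KCNQ1 CHO-K1 line | Incubation: 90 min dye loading and 20 min compound exposure, both at room temperature | Measure: Ratio B score | Medium: Assay buffer for compound exposure, DMSO matched across wells | Compound dosing: Single-concentration screen | Probe or stimulus: K+/Tl+ depolarizing stimulus | Measured by: Kinetic FluxOR fluorescence, 10 s baseline plus 110 s post-stimulus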
KCNQ1 inh: human KCNQ1 channel inhibition; CHO-K1 KCNQ1, FluxOR thallium flux fluorescence; hits give high values; B-score at 10 µM; 310,000 tested, 1.3% active; P51787;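 active = compounds whose thallium flux B-score, printed positive for inhibition, exceeds three library SD while starting fluorescence stays within three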;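 note: channel opened by potassium depolarization with thallium stimulus after 20 min compound exposure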
KCNK3 inh: human KCNK3 channel inhibition, primary screen; B-score at 10 µM; AID 602410; CHO-KCNK3 thallium flux, FluxOR fluorescence; hits give low values; 340,000 tested, 0.84% active;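 active = B-score under library mean minus 4 SD, starting fluorescence ratio at most library mean plus 5 SD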;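 note: more negative B-score means stronger inhibition of thallium flux through KCNK3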
An asterisk follows results filed as active; i = inactive; nt = no result given. Shown are actives, neighbours in structure and some others; about 3.8% of the full set was active somewhere.

SMILES | KCNK9 block | Kir21 inh | hERG rescue | KCNQ1 act | KCNQ1 inh | KCNK3 inh
COc1ccc(C(=O)C2CCCN(C(=O)c3ccc(F)cc3)C2)cc1OC (stereo not given) | i | 0.04 | -12 | i | i | i
Cc1ccn2c(c1)nc(=O)c1cc(S(=O)(=O)N3CCCCC3)ccc12 | i | 0.88 | -1 | i | i | i
CCOC(=O)Cc1c(C)nc2c(-c3ccc(Cl)cc3)c(C)nn2c1C | i | 0.41 | -6 | i | i | i
CCOC(=O)c1c(-c2ccccc2)oc2ccc(O)c(CN3CCCC3)c12 | i | -12* | -17 | i | i | i
S=c1[nH]nc(-c2ccccc2Cl)n1Cc1ccccc1 | i | -2 | -10 | i | i | i
COC(=O)C(CC(C)C)NC(=O)CSc1nc(-c2ccccc2)c(C#N)c(=O)[nH]1 (stereo not given) | i | -0.31 | 5.3* | i | i | i
Cc1ccc(OCCCCN2CCCCC2)c(C)c1 | i | 0.68 | -3 | i | i | i
COc1ccc(-c2cc(-c3nnc(-c4ccncc4)o3)c3ccccc3n2)cc1 | i | 1.6 | -3 | i | i | i
Cc1ccccc1N1C(=O)CN(Cc2sccc2C)C1=S | i | -0.35 | -10 | i | i | i
Cc1c(C(=O)N2CCOCC2)oc2ccc(S(=O)(=O)N3CCCC3)cc12 | i | -1.9 | 3 | i | i | i
COc1ccc(C(=O)Nc2cc(C)nn2-c2ccc(C)cc2)cc1 | i | 1.3 | -8 | i | i | i
Cn1c(SCC(=O)N2CCCc3ccccc32)nc2cccnc21 | i | -0.98 | -13 | i | i | i
COc1ccc(C(=O)NC(=S)N(Cc2ccccc2)Cc2ccccc2)cc1 | i | 0.17 | 33* | 85* | i | i
Fc1ccc(NC(=S)NCCc2ccc(Cl)cc2)cc1 | i | -4.4* | -22 | i | i | i
O=C(NCC(c1ccco1)N1CCc2ccccc2C1)c1ccc(Cl)c([N+](=O)[O-])c1 (stereo not given) | i | -0.28 | -13 | i | 6* | i
Cc1c(CCOC(=O)c2cc([N+](=O)[O-])cc([N+](=O)[O-])c2)sc[n+]1CC(=O)c1ccc(Br)cc1 | i | -0.43 | -11 | i | i | i
C=CCNC(=S)Nc1sc2c(c1C(=O)OCC)CC(C(C)C)OC2 (stereo not given) | i | 1.1 | -1 | 48* | i | i
O=S(=O)(c1cccs1)N1CCN(CCc2ccccc2)CC1 | i | 0.42 | -3 | i | i | i
Cc1noc(C)c1C(=O)N1CCCC(C(=O)c2ccc(Cl)cc2)C1 (stereo not given) | i | 0.04 | -12 | i | i | i
CCC(=O)OCCNc1cc(Sc2nccn2C)c2nonc2c1[N+](=O)[O-] | i | -2 | -38 | i | 7* | i
Cc1cc(C)n(CCOc2ccc(Cl)cc2Cl)n1 | i | -1.3 | 9.2* | i | i | i
COc1ccc(NC(=O)CSc2nnc(COc3ccccc3)n2Cc2ccco2)cc1OC | i | 2.1 | 5.1* | i | i | i
Cc1onc(-c2c(F)cccc2Cl)c1C(=O)c1ccc(F)cc1 | i | -4.8* | -10 | i | i | i
COc1cccc(NC(=S)N(CCc2c(C)[nH]c3ccccc23)Cc2cccs2)c1 | nt | nt | nt | nt | nt | -9.2*
CCOC(=O)c1nnn(-c2nonc2-n2cccc2)c1CCl | i | 1.3 | -10 | i | i | i
SMILES | KCNK9 block | Kir21 inh | hERG rescue | KCNQ1 act | KCNQ1 inh | KCNK3 inh
Cc1ccc(C(C)C)c(OCCNC(=S)Nc2cccc3ccccc23)c1 | i | -0.84 | -9 | i | 8* | i
CCOC(=O)C(C(=O)OCC)C(C(=O)OCC)N1CCOCC1 (stereo not given) | i | 0.57 | -5 | 10* | i | i
CCOC(=O)Cc1ccc(NC(=O)c2cccc([N+](=O)[O-])c2)cc1 | i | 0.03 | 2 | i | i | i
Cc1ccnc2nc(C(=O)OCC(=O)N(CC(C)C)C3CCS(=O)(=O)C3)nn12 (stereo not given) | nt | nt | nt | nt | nt | i
S=c1[nH]c(-c2ccccc2)cn1/N=C/c1ccccc1Br | i | -0.54 | 3 | i | i | i
O=C1CN(C(=O)c2ccccc2Br)C(c2ccc(F)cc2)c2cc(F)ccc2N1 (stereo not given) | i | -0.76 | -18 | i | i | i
Cc1ccc(OCC(=O)NNC(=S)NC(=O)C2CCCCC2)c(C)c1 | i | -0.15 | -5 | 8* | i | i
O=C(COC(=O)c1cccc(F)c1)Nc1ccc2c(c1)OCCO2 | nt | nt | nt | nt | nt | i
O=C(NCc1ccco1)c1cc2sccc2n1Cc1ccccc1 | -6.9* | -0.47 | -7 | i | i | i
CC1CCC(NC(=O)CCN2C(=O)C3CC=CCC3C2=O)CC1 (stereo not given) | nt | nt | nt | nt | nt | i
NS(=O)(=O)c1ccc(Nc2ncccc2[N+](=O)[O-])cc1 | i | -1.1 | 4.6* | i | i | i
Cc1csc2c(N3CCN(C(=O)Nc4ccc(OC(F)(F)F)cc4)CC3)ncnc12 | i | -1.2 | -14 | i | i | i
COc1ccc(S(=O)(=O)Nc2ccc3c(c2)C(=O)N([C@H](C)CO)C[C@H](C)[C@@H](CN(C)C(=O)Nc2ccccc2)O3)cc1 | nt | nt | nt | nt | nt | i
Cc1ccc(NC(=O)c2ccccc2NS(=O)(=O)c2ccc(Cl)s2)cc1S(=O)(=O)N1CCOCC1 | i | -0.19 | -22 | i | 6* | i
CC(C)CNC(=S)NC(=O)c1ccc(Cl)cc1Cl | i | -1.6 | -10 | 10* | i | i
CCc1ccccc1OCCCCN1CCCC1 | i | 0.02 | -2 | i | i | i
Cc1ccc(-c2nc3ccccc3o2)cc1NC(=O)Cc1cccs1 | i | 2 | -6 | i | i | i
C=C(C1=CCN(S(=O)C(C)(C)C)[C@@H]1CCO)c1ccccc1 (stereo not given in full) | nt | nt | nt | nt | nt | i
CC(c1ccccc1)N(CCC(c1ccccc1)C1CCOC(C)(C)C1)C(=O)c1ccco1 (stereo not given) | i | -6* | -37 | i | 9* | i
CC(=O)c1c(C)[nH]c(C(=O)OCC(=O)Nc2ccc(C)cc2[N+](=O)[O-])c1C | i | 0.02 | -10 | i | 6* | i
CCCCCC(=O)Nc1nc(C)c(-c2csc(Nc3cc(Cl)ccc3OC)n2)s1 | i | -1.9 | -9 | i | i | i
NC(=S)Nc1nc2ccccc2s1 | i | -0.87 | -3 | 8* | i | i
CN(C)S(=O)(=O)c1ccc(C(=O)OCC(=O)c2csc(N3CCCCC3)n2)cc1 | nt | nt | nt | nt | nt | i
O=C(NNc1nc2ccccc2s1)c1ccccc1F | i | 0.5 | -3 | i | i | i
